Experimental data as given in ChEMBL document CHEMBL1955770, “Inhibition of S/G2 phase CDK4 reduces mitotic fidelity” (J Biol Chem, 2006).
Activity calls are given as the source filed them. The calls are words filed in the database; no cut-off is given here.

Experiments:
[1] = target: Receptor tyrosine-protein kinase erbB-4 (Homo sapiens) (UniProt Q15303); experiment: Inhibition of ERBB4 at 1 uM
[2] = target: Mitogen-activated protein kinase 12 (Homo sapiens) (UniProt P53778); experiment: Inhibition of p38-gamma at 1 uM
A2058 [3] = experiment: Cell cycle arrest in human A2058 cells assessed as accumulation at G1 phase at 2 uM treated 1 hr and measured 8 hr post double hydroxyurea-synchrony release using propidium iodide staining by FACS analysis; format: functional
A2058 [4] = experiment: Cell cycle arrest in human A2058 cells assessed as effect on G2/M phase progression at 2 uM treated 6 hr post double hydroxyurea-synchrony release using propidium iodide staining by FACS analysis; format: functional, cell-based
HeLa [5] = experiment: Cell cycle arrest in human HeLa cells assessed as accumulation at G1 phase at 2 uM treated 2 hr and measured 8 hr post double thymidine-synchrony release using propidium iodide staining by FACS analysis (reference value: 6 %); format: functional
[6] = target: AP2-associated protein kinase 1 (Homo sapiens) (UniProt Q2M2I8); experiment: Inhibition of AAK1 at 1 uM
[7] = target: Serine/threonine-protein kinase 10 (Homo sapiens) (UniProt O94804); experiment: Inhibition of STK10 at 1 uM
HeLa [8] = experiment: Cell cycle arrest in human HeLa cells transfected with cyclin D3 siRNA at 2 uM measured after 8 to 20 hr post hydroxyurea-synchrony release by time-lapse microscopy; format: functional, cell-based
Method in brief: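 HeLa cells transfected with 20 nM cyclin D3 siRNA number 1 or scrambled siRNA, then synchronized by overnight 2 mM hydroxyurea block and released. Treated with CDK4 inhibitor, siRNA, or both; entry into mitosis followed by time-lapse microscopy.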

RKO = experiment: Antiproliferative activity against human RKO cells assessed as inhibition of S phase after 48 hrs by MTT assay; format: functional, cell-based
Method in brief: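 Cells grown in DMEM with 3 mM HEPES and 10% Serum Supreme at 37 °C, 5% CO2. Proliferation read by MTT assay 48 h after drug addition; IC50 given as mean of two separate determinations, each in duplicate.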

HeLa [9] = experiment: Cell cycle arrest in human HeLa cells assessed as time delay in progression through G2/M phase at 4 uM treated within 4 hr post double thymidine-synchrony release using propidium iodide staining by FACS analysis; format: functional
Method in brief: (§1)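 Cells harvested at set times post-release, fixed in 70% ethanol, stained with 5 μg/ml propidium iodide plus 0.5 mg/ml RNase A, and analysed by flow cytometry. Cell-cycle phase fractions calculated by ModFit.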

A2058 [10] = experiment: Cell cycle arrest in human A2058 cells assessed as accumulation at G1 phase at 2 uM treated 1 hr and measured 10 hr post double hydroxyurea-synchrony release using propidium iodide staining by FACS analysis; format: functional
HeLa [11] = experiment: Cell cycle arrest in human HeLa cells assessed as accumulation at G2/M phase at 2 uM treated 4 hr and measured 12 hr post double thymidine-synchrony release using propidium iodide staining by FACS analysis (reference value: 17 %); format: functional; method in brief: as §1
[12] = Cell cycle arrest in human SK-MEL-13 cells assessed as accumulation at G1 phase at 2 uM treated 1 hr and measured 10 hr post double hydroxyurea-synchrony release using propidium iodide staining by FACS analysis (reference value: 14 %); format: functional, cell-based
Method in brief: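 SK-Mel-13 cells synchronized with 2 mM hydroxyurea, then treated with 2 μM CDK4 inhibitor or left untreated 1 h after release. Harvested at indicated times post-release, ethanol-fixed, propidium iodide/RNase stained, and DNA content read by FACS. Proportions of G1, S and G2/M cells derived with ModFit.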

A2058 [13] = experiment: Cell cycle arrest in human A2058 cells assessed as time taken to reach peak mitosis at 2 uM treated 1 hr and post double hydroxyurea-synchrony release using propidium iodide staining by FACS analysis; format: functional
HeLa [14] = experiment: Induction of abberent mitosis in human HeLa cells expressing GFP-H2B assessed as lagging chromosomes at astral side of spindle microtubules at 2 uM treated 1 hr and measured 12 hr post-thymidine release by time-lapse microscopy; format: functional, cell-based
HeLa [15] = experiment: Cell cycle arrest at G2 phase in human HeLa cells assessed as effect on CCNB1 accumulation at 2 uM treated at early S phase measured after 6-14 hr post thymidine-synchrony release by immunoblot method; format: functional, cell-based
Method in brief: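 HeLa cells synchronized by double thymidine block and released, treated with 2 μM inhibitor in early S phase, or left untreated. Harvested at set times after release, lysed in NETN with phosphatase and protease inhibitors, run on SDS-PAGE and immunoblotted for cyclin B1 and phosphotyrosine 15 CDK1/2, with cyclin D3 as loading control. Detection by HRP secondary and ECL.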

HeLa [16] = experiment: Cell cycle arrest in human HeLa cells assessed as accumulation at S phase at 2 uM treated 2 hr and measured 10 hr post double thymidine-synchrony release using propidium iodide staining by FACS analysis (reference value: 1 %); format: functional; method in brief: as §1
[17] = target: Serine/threonine-protein kinase PAK 6 (Homo sapiens) (UniProt Q9NQU5); experiment: Inhibition of PAK6 at 1 uM
[18] = target: Receptor-type tyrosine-protein kinase FLT3 (Homo sapiens) (UniProt P36888); experiment: Inhibition of FLT3 at 1 uM
HeLa [19] = experiment: Cell cycle arrest at G2 phase in human HeLa cells assessed as effect on cyclin A accumulation at 2 uM treated at early S phase measured after 6-14 hr post thymidine-synchrony release by immunoblot method; format: functional, cell-based
A2058 [20] = experiment: Cell cycle arrest in human A2058 cells assessed as accumulation at G1 phase at 2 uM treated 1 hr and measured 12 hr post double hydroxyurea-synchrony release using propidium iodide staining by FACS analysis (reference value: 14 %); format: functional
[21] = target: Aurora kinase C (Homo sapiens) (UniProt Q9UQB9); experiment: Inhibition of AURKC at 1 uM
Method in brief: (§2)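 Competition binding screen across a kinase panel with compound at 1 μM. Read-out is % competition. Kinases not hit at this concentration were scored '<50'. No Kd was determined for hits.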

[22] = target: Calcium/calmodulin-dependent protein kinase type 1D (Homo sapiens) (UniProt Q8IU85); experiment: Inhibition of CAMK1D at 1 uM; method in brief: as §2
[23] = target: Serine/threonine-protein kinase PAK 5 (Homo sapiens) (UniProt Q9P286); experiment: Inhibition of PAK7/PAK5 at 1 uM
[24] = target: Tyrosine-protein kinase Blk (Homo sapiens) (UniProt P51451); experiment: Inhibition of BLK at 1 uM; method in brief: as §2
[25] = Inhibition of AKT using fluorescent substrate by IMAP assay
Method in brief: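 Run in-house using IMAP: phosphorylated fluorescent peptide substrate binds preferentially to immobilized metal beads, which quantifies kinase activity. ATP at 3× the Km of each enzyme.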

[26] = target: Tyrosine-protein kinase Fyn (Homo sapiens) (UniProt P06241); experiment: Inhibition of FYN at 1 uM
HeLa [27] = experiment: Induction of abberent mitosis in synchronized human HeLa cells expressing GFP-H2B assessed as micronuclei formation at 2 uM treated 1 hr and measured 12 hr post thymidine-synchrony release by time-lapse microscopy; format: functional, cell-based
A2058 [28] = experiment: Cell cycle arrest in human A2058 cells assessed as accumulation at S phase at 2 uM treated 1 hr and measured 12 hr post double hydroxyurea-synchrony release using propidium iodide staining by FACS analysis (reference value: 47 %); format: functional

Sequence of Tyrosine-protein kinase Blk (Homo sapiens) (P51451 2-505 limits assumed): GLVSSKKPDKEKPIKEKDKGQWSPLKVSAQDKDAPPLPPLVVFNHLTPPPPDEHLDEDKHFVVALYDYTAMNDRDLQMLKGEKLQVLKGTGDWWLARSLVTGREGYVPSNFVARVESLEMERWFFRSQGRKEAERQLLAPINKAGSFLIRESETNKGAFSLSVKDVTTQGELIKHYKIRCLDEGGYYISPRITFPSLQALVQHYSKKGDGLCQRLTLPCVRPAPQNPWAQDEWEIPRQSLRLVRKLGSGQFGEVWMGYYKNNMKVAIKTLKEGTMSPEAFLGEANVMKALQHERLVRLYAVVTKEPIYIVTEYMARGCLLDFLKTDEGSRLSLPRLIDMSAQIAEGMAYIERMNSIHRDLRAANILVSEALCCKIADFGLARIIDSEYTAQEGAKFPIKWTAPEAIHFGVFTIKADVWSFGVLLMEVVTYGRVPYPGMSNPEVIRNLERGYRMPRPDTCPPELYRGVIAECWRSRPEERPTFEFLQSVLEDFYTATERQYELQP
Sequence of AP2-associated protein kinase 1 (Homo sapiens) (Q2M2I8 whole entry, looked up): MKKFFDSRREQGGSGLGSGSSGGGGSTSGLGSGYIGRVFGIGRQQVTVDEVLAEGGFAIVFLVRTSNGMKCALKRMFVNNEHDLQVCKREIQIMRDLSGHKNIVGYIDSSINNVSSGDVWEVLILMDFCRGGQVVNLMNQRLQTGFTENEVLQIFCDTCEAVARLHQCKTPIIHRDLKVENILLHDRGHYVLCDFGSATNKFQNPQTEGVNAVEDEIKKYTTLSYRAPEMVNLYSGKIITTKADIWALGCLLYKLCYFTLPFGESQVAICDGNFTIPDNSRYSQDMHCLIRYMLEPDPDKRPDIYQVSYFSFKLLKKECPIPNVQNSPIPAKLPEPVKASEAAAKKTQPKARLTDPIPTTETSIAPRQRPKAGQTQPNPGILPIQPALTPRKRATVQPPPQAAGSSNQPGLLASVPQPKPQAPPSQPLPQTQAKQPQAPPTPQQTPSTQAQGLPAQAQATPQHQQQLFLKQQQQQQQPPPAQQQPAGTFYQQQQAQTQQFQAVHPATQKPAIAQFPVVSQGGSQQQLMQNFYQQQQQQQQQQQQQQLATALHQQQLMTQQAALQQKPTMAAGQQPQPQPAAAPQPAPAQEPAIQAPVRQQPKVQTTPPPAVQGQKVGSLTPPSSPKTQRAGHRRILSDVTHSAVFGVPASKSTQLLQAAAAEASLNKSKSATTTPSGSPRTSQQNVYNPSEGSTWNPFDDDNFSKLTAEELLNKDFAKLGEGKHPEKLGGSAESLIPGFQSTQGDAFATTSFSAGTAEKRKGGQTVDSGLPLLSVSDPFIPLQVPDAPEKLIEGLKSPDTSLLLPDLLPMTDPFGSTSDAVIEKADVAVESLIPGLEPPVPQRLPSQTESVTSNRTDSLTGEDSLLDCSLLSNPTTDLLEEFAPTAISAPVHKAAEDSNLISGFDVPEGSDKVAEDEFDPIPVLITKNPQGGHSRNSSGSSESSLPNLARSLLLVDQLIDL
Sequence of Mitogen-activated protein kinase 12 (Homo sapiens) (P53778 whole entry): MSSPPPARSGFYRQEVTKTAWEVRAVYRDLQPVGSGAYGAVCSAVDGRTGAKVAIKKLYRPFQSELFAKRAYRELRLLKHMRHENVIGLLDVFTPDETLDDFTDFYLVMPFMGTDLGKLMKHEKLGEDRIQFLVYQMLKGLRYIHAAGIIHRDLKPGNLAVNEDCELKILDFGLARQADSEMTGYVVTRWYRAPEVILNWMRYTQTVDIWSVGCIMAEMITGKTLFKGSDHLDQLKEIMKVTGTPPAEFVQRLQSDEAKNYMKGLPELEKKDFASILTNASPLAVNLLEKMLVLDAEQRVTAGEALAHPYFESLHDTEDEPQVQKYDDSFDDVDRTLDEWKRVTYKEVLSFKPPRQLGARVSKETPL
Sequence of Serine/threonine-protein kinase 10 (Homo sapiens) (O94804 whole entry, looked up): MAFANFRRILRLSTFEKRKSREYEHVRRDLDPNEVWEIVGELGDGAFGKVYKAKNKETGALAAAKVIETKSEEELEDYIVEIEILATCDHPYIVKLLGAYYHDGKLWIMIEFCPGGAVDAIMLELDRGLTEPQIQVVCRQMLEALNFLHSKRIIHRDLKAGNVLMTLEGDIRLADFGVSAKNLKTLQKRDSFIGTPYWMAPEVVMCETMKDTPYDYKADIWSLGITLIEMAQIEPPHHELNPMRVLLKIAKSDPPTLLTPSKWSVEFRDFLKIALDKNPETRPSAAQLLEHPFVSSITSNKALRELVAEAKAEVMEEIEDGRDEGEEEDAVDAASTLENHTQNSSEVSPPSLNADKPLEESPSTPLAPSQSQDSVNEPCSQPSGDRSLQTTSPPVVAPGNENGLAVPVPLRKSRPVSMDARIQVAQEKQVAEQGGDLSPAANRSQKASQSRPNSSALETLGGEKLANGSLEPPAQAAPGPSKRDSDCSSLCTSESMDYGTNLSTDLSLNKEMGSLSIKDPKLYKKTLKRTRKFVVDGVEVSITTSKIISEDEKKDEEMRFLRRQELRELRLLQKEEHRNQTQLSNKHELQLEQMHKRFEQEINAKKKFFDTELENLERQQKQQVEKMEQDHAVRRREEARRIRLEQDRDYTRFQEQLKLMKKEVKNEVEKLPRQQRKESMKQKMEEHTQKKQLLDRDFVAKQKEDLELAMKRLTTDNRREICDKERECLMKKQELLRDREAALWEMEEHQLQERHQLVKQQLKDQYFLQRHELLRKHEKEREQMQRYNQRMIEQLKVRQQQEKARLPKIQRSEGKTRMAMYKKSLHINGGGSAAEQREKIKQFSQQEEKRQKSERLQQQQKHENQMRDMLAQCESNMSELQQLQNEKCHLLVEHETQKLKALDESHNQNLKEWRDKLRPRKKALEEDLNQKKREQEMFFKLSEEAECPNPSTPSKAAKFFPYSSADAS
Sequence of Receptor tyrosine-protein kinase erbB-4 (Homo sapiens) (Q15303 whole entry): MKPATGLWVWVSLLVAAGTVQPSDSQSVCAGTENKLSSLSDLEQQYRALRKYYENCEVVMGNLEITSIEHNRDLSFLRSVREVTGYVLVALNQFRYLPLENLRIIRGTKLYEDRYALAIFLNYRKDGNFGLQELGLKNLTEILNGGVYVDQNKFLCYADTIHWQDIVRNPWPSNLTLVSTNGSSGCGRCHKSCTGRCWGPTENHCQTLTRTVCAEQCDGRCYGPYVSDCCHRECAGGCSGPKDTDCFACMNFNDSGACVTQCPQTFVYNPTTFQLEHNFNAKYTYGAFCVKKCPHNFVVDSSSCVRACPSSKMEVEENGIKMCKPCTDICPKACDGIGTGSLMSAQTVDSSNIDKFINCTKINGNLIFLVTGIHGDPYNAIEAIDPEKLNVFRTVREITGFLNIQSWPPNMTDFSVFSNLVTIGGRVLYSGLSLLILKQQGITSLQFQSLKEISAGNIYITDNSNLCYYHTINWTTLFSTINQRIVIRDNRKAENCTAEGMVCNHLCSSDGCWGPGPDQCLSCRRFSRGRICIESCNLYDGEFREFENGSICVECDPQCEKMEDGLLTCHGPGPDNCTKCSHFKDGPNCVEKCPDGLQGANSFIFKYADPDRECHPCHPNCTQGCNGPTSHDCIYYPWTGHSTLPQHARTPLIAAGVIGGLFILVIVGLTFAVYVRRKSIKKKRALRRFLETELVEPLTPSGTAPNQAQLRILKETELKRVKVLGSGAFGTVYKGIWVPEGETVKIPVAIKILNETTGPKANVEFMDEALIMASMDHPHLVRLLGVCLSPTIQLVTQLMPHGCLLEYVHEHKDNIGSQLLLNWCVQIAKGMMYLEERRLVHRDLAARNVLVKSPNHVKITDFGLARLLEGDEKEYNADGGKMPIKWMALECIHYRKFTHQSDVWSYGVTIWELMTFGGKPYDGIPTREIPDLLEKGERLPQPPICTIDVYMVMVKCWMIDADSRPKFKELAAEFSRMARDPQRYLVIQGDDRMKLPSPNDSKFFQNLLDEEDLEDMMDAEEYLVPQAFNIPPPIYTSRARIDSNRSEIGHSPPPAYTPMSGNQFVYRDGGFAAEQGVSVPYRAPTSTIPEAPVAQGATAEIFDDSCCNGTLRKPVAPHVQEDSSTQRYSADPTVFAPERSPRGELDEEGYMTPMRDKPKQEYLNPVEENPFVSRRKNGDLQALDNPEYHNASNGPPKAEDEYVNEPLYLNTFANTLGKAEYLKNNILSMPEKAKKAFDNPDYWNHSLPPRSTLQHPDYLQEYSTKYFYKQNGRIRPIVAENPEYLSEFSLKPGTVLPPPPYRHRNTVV
Sequence of Serine/threonine-protein kinase PAK 6 (Homo sapiens) (Q9NQU5 whole entry, looked up): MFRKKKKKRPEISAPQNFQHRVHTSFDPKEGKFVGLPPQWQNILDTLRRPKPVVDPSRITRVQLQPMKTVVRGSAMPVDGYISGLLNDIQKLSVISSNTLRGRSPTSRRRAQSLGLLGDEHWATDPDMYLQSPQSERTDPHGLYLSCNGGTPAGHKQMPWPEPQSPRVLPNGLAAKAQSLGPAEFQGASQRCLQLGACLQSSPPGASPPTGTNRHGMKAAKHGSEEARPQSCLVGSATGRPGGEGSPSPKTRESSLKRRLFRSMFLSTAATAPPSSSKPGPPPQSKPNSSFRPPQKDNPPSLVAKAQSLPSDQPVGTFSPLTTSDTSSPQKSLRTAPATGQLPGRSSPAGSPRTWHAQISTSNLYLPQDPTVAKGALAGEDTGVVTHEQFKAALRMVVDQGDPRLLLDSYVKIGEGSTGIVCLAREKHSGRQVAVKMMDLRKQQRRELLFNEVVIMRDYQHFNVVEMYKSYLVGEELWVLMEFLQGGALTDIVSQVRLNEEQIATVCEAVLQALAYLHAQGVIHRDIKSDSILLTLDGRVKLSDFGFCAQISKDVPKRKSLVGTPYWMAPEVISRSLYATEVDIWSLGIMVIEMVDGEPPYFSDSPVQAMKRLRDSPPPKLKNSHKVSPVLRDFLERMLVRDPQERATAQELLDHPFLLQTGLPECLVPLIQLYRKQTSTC

SMILES: CN1CCN(c2ccc(Nc3nc(N)c(C(=O)c4ccc5c(c4)OCCO5)s3)cc2)CC1
- inhibition [1]: < 50%
- inhibition [2]: < 50%
- Activity (A2058 [3]): 8%
- Activity (A2058 [4]): inactive
- Activity (HeLa [5]): 7%
- inhibition [6]: 84%
- inhibition [7]: < 50%
- Activity (HeLa [8]): Active
- IC50 (RKO): 1600 nM
- Time (HeLa [9]): >4 h
- Activity (A2058 [10]): 7%
- Activity (HeLa [11]): 62%
- Activity [12]: 11%
- Time (A2058 [13]): 10 h
- Activity (HeLa [14]): Active
- Activity (HeLa [15]): inactive
- Activity (HeLa [16]): 6%
- inhibition [17]: < 50%
- inhibition [18]: < 50%
- Activity (HeLa [19]): inactive
- Activity (A2058 [20]): 0%
- inhibition [21]: < 50%
- inhibition [22]: < 50%
- inhibition [23]: < 50%
- inhibition [24]: < 50%
- IC50 [25]: > 200000 nM
- inhibition [26]: < 50%
- Activity (HeLa [27]): Active
- Activity (A2058 [28]): 40%

SMILES: COc1cccc(C(=O)c2sc(Nc3ccc(N4CCN(C(C)C)CC4)cc3)nc2N)c1
- Activity (A2058 [3]): 8%
- Activity (A2058 [4]): inactive
- Activity (HeLa [5]): 7%
- Activity (HeLa [8]): Active
- IC50 (RKO): 540 nM
- Time (HeLa [9]): >4 h
- Activity (A2058 [10]): 7%
- Activity (HeLa [11]): 62%
- Activity [12]: 11%
- Time (A2058 [13]): 10 h
- Activity (HeLa [14]): Active
- Activity (HeLa [15]): inactive
- Activity (HeLa [16]): 6%
- Activity (HeLa [19]): inactive
- Activity (A2058 [20]): 0%
- IC50 [25]: > 200000 nM
- Activity (HeLa [27]): Active
- Activity (A2058 [28]): 40%
